Laboratory results taken from ChEMBL document CHEMBL3525963, “Tissue distribution and elimination of [14C]apixaban in rats” (Drug Metab Dispos, 2011).

Experiments:
Design in all cases: dose 5 mg/kg, dosed compound name [14C]-apixaban, route oral
Settings in all cases: in vivo
Heart = assay: Biodistribution in pregnant Sprague-Dawley rat heart at 5 mg/kg, po administered as single dose measured after 0.5 hrs; assay type: ADME, organism-based
Rattus norvegicus [1] = assay: Biodistribution in female Sprague-Dawley rat salivary gland at 5 mg/kg, po administered as single dose measured after 0.5 hrs; assay type: ADME, organism-based
Outline: (§1)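 [14C]apixaban (20 μCi/mL in dosing solution) in 0.5% Tween 80 in Labrafil given by oral gavage to fasted female rats, 206-213 g, at 100 μCi/kg. One rat per time point was euthanized and snap-frozen. Sagittal 40 µm whole-body sections were read by QWBA phosphor imaging against [14C]glucose standards. Results are in µg eq apixaban/g, with LLOQ 0.037 μg eq/g.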

Rattus norvegicus [2] = assay: Biodistribution in male Sprague-Dawley rat pituitary gland at 5 mg/kg, po administered as single dose measured after 72 hrs; assay type: ADME, organism-based
Outline: (§2)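 Fasted male SD rats (225-252 g) each received one oral gavage dose of [14C]apixaban, 5 mg/kg (100 μCi/kg), in 0.5% Tween 80/Labrafil vehicle. One rat was killed per time point, from 0.5 to 168 h. Frozen carcasses were cut into 40 µm sagittal whole-body sections and read by QWBA phosphor imaging against [14C]glucose calibrants. Results are in µg apixaban eq/g; BLQ <0.037 µg eq/g.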

Liver [3] = assay: Biodistribution in male Sprague-Dawley rat liver at 5 mg/kg, po administered as single dose measured after 0.5 hrs; assay type: ADME, organism-based
Outline: (§3)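 [14C]apixaban (1.0 mg/mL, 20 μCi/mL) in 0.5% Tween 80 in Labrafil, given by oral gavage at 100 μCi/kg to male rats (225-252 g) fasted overnight through 4 h post-dose. One rat per time point. Carcasses frozen in hexane/dry ice and cut into 40 µm sagittal sections. QWBA read on phosphor plates against [14C]glucose standards, reported as µg eq/g. LLOQ 0.037 µg eq/g.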

Blood [4] = assay: Biodistribution in female Sprague-Dawley rat blood at 5 mg/kg, po administered as single dose measured after 1 hr; assay type: ADME, organism-based
Outline: (§4)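 [¹⁴C]Apixaban given by oral gavage at 5 mg/kg (100 μCi/kg) in 0.5% Tween 80 in Labrafil (1.0 mg/mL dosing solution) to rats fasted overnight through 4 h post-dose. One rat per time point; carcass frozen in hexane/dry ice. Quantitative whole-body autoradiography used 40 µm sagittal sections and a phosphor imaging plate calibrated with [¹⁴C]glucose standards (0.001–6.5 μCi/g). Read-out in µg eq apixaban/g; LLOQ 0.037 μg eq/g.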

Liver [5] = assay: Biodistribution in female Sprague-Dawley rat liver at 5 mg/kg, po administered as single dose measured after 4 hrs; assay type: ADME, organism-based
Outline: (§5)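 Quantitative whole-body autoradiography was run after a single 5 mg/kg (100 μCi/kg) oral gavage to fasted female or pregnant SD rats, one rat per time point. Carcasses were frozen in hexane/dry ice, and 40 µm sagittal sections were dried at −20°C for at least 48 h. Sections were exposed to a phosphor plate alongside [14C]glucose standards (0.001–6.5 µCi/g). Results are µg eq/g, with LLOQ 0.037 µg eq/g.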

Rattus norvegicus [6] = assay: Biodistribution in pregnant Sprague-Dawley rat salivary gland at 5 mg/kg, po administered as single dose measured after 24 hrs; assay type: ADME, organism-based
Outline: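 Pregnant SD rats (270-319 g) were fasted overnight and given one oral gavage of 5 mg/kg (100 μCi/kg) in 0.5% Tween 80 in Labrafil. One rat was euthanized per time point (0.5, 1, 4, 8, 24, 48 h) and the carcass frozen. 40 µm sagittal sections were phosphor-imaged against [14C]glucose standards and results reported as µg eq/g; LLOQ 0.037 µg eq/g.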

Rattus norvegicus [7] = assay: Biodistribution in fetal kidney of pregnant Sprague-Dawley rat at 5 mg/kg, po administered as single dose measured after 24 hrs; assay type: ADME, organism-based; outline: as §5
Rattus norvegicus [8] = assay: Biodistribution in female Sprague-Dawley rat brown fat at 5 mg/kg, po administered as single dose measured after 24 hrs; assay type: ADME, organism-based, Brown adipose tissue; outline: as §5
Rattus norvegicus [9] = assay: Biodistribution in pregnant Sprague-Dawley rat bone marrow at 5 mg/kg, po administered as single dose measured after 1 hr; assay type: ADME, organism-based
Lung = assay: Biodistribution in pregnant Sprague-Dawley rat lung at 5 mg/kg, po administered as single dose measured after 8 hrs; assay type: ADME, organism-based
Blood [10] = assay: Biodistribution in male Sprague-Dawley rat blood at 5 mg/kg, po administered as single dose measured after 4 hrs; assay type: ADME, organism-based; outline: as §4
Liver [11] = assay: Biodistribution in female Sprague-Dawley rat liver at 5 mg/kg, po administered as single dose measured after 24 hrs; assay type: ADME, organism-based; outline: as §4
Liver [12] = assay: Biodistribution in pregnant Sprague-Dawley rat liver at 5 mg/kg, po administered as single dose measured after 1 hr; assay type: ADME, organism-based
Outline: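 Fasted pregnant SD rats (n=6, 270-319 g) each received one oral gavage dose of [14C]apixaban, 5 mg/kg (100 μCi/kg), in 0.5% Tween 80/Labrafil. One rat was killed at each of 0.5, 1, 4, 8, 24 and 48 h. Carcasses were frozen in hexane/dry ice, cut into 40 µm sagittal sections, exposed to phosphor plates and quantified against [14C]glucose standards as µg eq/g. LLOQ was 0.037 µg eq/g.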

Liver [13] = assay: Biodistribution in male Sprague-Dawley rat liver at 5 mg/kg, po administered as single dose measured after 24 hrs; assay type: ADME, organism-based; outline: as §3
Liver [14] = assay: Biodistribution in female Sprague-Dawley rat liver at 5 mg/kg, po administered as single dose measured after 72 hrs; assay type: ADME, organism-based; outline: as §5
Rattus norvegicus [15] = assay: Biodistribution in pregnant Sprague-Dawley rat placenta at 5 mg/kg, po administered as single dose measured after 1 hr; assay type: ADME, organism-based
Rattus norvegicus [16] = assay: Biodistribution in male Sprague-Dawley rat bone marrow at 5 mg/kg, po administered as single dose measured after 72 hrs; assay type: ADME, organism-based; outline: as §2
Rattus norvegicus [17] = assay: Biodistribution in female Sprague-Dawley rat kidney cortex at 5 mg/kg, po administered as single dose measured after 0.5 hrs; assay type: ADME, organism-based; outline: as §1
Rattus norvegicus [18] = assay: Biodistribution in female Sprague-Dawley rat kidney cortex at 5 mg/kg, po administered as single dose measured after 4 hrs; assay type: ADME, organism-based; outline: as §1
Thymus = assay: Biodistribution in pregnant Sprague-Dawley rat thymus at 5 mg/kg, po administered as single dose measured after 0.5 hrs; assay type: ADME, organism-based
Spleen = assay: Biodistribution in male Sprague-Dawley rat spleen at 5 mg/kg, po administered as single dose measured after 24 hrs; assay type: ADME, organism-based; outline: as §2
Rattus norvegicus [19] = assay: Biodistribution in fetal liver of pregnant Sprague-Dawley rat at 5 mg/kg, po administered as single dose measured after 0.5 hrs; assay type: ADME, organism-based
Outline: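 Pregnant rats, 270-319 g and fasted overnight, received [14C]apixaban by oral gavage at 100 μCi/kg in 0.5% Tween 80/Labrafil. One dam per time point was euthanized and frozen in hexane/dry ice. Fetal tissue radioactivity was measured by QWBA on 40 µm sagittal sections calibrated with [14C]glucose standards. Values are in µg eq/g, with LLOQ 0.037 μg eq/g.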

**Q.** For COc1ccc(-n2nc(C(N)=O)c3c2C(=O)N(c2ccc(N4CCCC[14C]4=O)cc2)CC3)cc1, which Radiolabel recovery (Heart) is on record?
**A.** The Radiolabel recovery was 0.68 ugequiv/g.

**Q.** What about the Radiolabel recovery (Rattus norvegicus [1]) of the same molecule?
**A.** Its Radiolabel recovery is 0.28 ugequiv/g.

**Q.** What about the Radiolabel recovery (Rattus norvegicus [2]) of the same molecule?
**A.** The Radiolabel recovery was “Not detected assumed BLQ”.

**Q.** What about the Radiolabel recovery (Liver [3]) of the same molecule?
**A.** Its Radiolabel recovery is 0.81 ugequiv/g.

**Q.** And the Radiolabel recovery (Blood [4])?
**A.** The Radiolabel recovery was 0.88 ugequiv/g.

**Q.** What about the Radiolabel recovery (Liver [5]) of the same molecule?
**A.** The Radiolabel recovery was 3.98 ugequiv/g.

**Q.** What about the Radiolabel recovery (Rattus norvegicus [6]) of the same molecule?
**A.** The Radiolabel recovery was “Not detected assumed BLQ”.

**Q.** What about the Radiolabel recovery (Rattus norvegicus [7]) of the same molecule?
**A.** The Radiolabel recovery was “Not sampled as not visualised in autoradiograph”.

**Q.** And the Radiolabel recovery (Rattus norvegicus [8])?
**A.** Its Radiolabel recovery is “Not detected assumed BLQ”.

**Q.** What about the Radiolabel recovery (Rattus norvegicus [9]) of the same molecule?
**A.** The Radiolabel recovery was 0.33 ugequiv/g.

**Q.** What about the Radiolabel recovery (Lung) of the same molecule?
**A.** The Radiolabel recovery was 0.15 ugequiv/g.

**Q.** And the Radiolabel recovery (Blood [10])?
**A.** The Radiolabel recovery was 0.6 ugequiv/g.

**Q.** And the Radiolabel recovery (Liver [11])?
**A.** Its Radiolabel recovery is under 0.037 ugequiv/g.

**Q.** What about the Radiolabel recovery (Liver [12]) of the same molecule?
**A.** The Radiolabel recovery was 7.38 ugequiv/g.

**Q.** What about the Radiolabel recovery (Liver [13]) of the same molecule?
**A.** Its Radiolabel recovery is under 0.037 ugequiv/g.

**Q.** What about the Radiolabel recovery (Liver [14]) of the same molecule?
**A.** Its Radiolabel recovery is “Not detected assumed BLQ”.

**Q.** And the Radiolabel recovery (Rattus norvegicus [15])?
**A.** Its Radiolabel recovery is 0.74 ugequiv/g.

**Q.** What about the Radiolabel recovery (Rattus norvegicus [16]) of the same molecule?
**A.** The Radiolabel recovery was “Not sampled as not visualised in autoradiograph”.

**Q.** What about the Radiolabel recovery (Rattus norvegicus [17]) of the same molecule?
**A.** The Radiolabel recovery was 0.82 ugequiv/g.

**Q.** And the Radiolabel recovery (Rattus norvegicus [18])?
**A.** Its Radiolabel recovery is 1.21 ugequiv/g.

**Q.** And the Radiolabel recovery (Thymus)?
**A.** The Radiolabel recovery was 0.38 ugequiv/g.

**Q.** And the Radiolabel recovery (Spleen)?
**A.** The Radiolabel recovery was “Not detected assumed BLQ”.

**Q.** What about the Radiolabel recovery (Rattus norvegicus [19]) of the same molecule?
**A.** The Radiolabel recovery was 0.16 ugequiv/g.
